A selection: hits, their analogues and other compounds. The true share with any hit is near 1.2%.
Runt-SMMHC FRET: inhibitors of human RUNX1 Runt domain binding to CBFb-SMMHC; inhibition, % at 20 µM; Cerulean-Runt/Venus-CBFb-SMMHC FRET ratio 530/480, 1 h; AID 1434; 220,000 tested, 0.74% active; Q01196+Q13951;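 active = mean inhibition across duplicate retests at 20 µM reaching about 50%, limit read from the data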;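 also: 0% = DMSO wells and 100% = wells with excess untagged CBFb-SMMHC; inhibitors lower the FRET ratio by blocking Runt binding to CBFb-SMMHC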
Target sequence (Q01196 whole entry, looked up, the tested form may be a part): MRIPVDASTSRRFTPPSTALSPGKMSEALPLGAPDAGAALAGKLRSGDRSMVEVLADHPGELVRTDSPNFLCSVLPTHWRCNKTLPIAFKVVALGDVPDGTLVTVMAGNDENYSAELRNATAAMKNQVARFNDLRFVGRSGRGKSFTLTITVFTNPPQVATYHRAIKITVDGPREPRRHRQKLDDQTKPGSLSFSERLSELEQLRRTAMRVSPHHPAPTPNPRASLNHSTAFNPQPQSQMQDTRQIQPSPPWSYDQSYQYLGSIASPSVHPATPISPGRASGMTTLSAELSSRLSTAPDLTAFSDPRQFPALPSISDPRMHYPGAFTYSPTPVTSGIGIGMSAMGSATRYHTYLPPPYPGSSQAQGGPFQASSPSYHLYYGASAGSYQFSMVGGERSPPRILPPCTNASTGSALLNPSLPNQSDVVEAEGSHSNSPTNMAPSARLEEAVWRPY
Target sequence (Q13951 whole entry, looked up, the tested form may be a part): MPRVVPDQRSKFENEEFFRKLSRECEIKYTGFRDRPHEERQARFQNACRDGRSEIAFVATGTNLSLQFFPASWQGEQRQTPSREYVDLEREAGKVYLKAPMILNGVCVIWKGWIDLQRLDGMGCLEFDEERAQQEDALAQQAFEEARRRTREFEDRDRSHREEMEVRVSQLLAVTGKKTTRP
CaV13 ICDI inh: Disruptors of the CACNA1D IQ motif to Ca2+-dependent inactivation inhibitor domain association, primary screening, Förster resonance energy transfer in intact living …; AID 743397; HEK cells, CFP/YFP FRET ICDI-IQ, plate reader, 10 min; percent FRET-ratio fall versus neutral wells; 340,000 tested, 0.098% active; inhibition, % at 12.3 µM;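 active = mean replicate inhibition of at least 30% and at least 1% of replicates passing that level; inconclusive = only one of the two criteria is met; inactive = neither criterion is met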;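 also: 0% = median of the neutral control wells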
Runt-CBFb FRET: inhibitors of human RUNX1 Runt domain binding to CBFb | Cerulean-Runt/Venus-CBFb FRET ratio 530/480, 1 h | inhibition, % at 20 µM | 220,000 tested, 0.46% active | Q01196+Q13951 | AID 1496;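 active = inhibition over about 50% at 20 µM in the single-dose screen, limit read from the data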;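 also: 0% = DMSO wells and 100% = excess unlabeled CBFb competitor control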
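Measured by: fluorescence energy transfer, 422 nm excitation, 530/480 nm emission; test system: Cerulean-tagged RUNX1 Runt domain (FRET donor) fusion protein; buffer or medium: Tris pH 7.5 buffer with BSA; compound: one dose, 20 µM compound, 1% DMSO; times: two 1 h room-temperature incubations shielded from light; benchmarks: unlabeled CBFb 5 µM, positive control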
RanGTP-Imp inh: inhibitors of RanGTP-importin-beta interaction, primary screen, biochemical, FRET, CFP-Ran, YFP-importin-beta, homogeneous; cell-free CFP-Ran/YFP-importin-beta FRET ratio; inhibition, % (no concentration beside the values); 300,000 tested, 1.1% active; AID 2216;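 active = more than half of the replicate wells show a fall in the fluorescence ratio signal beyond about 16%, limit read from the data, passing the limit was not always enough; inconclusive = exactly half of the replicate wells pass the set limit; inactive = fewer than half of replicates pass the limit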;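 also: 0% = DMSO wells and 100% = Ran loaded with GDP instead of GTP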
* marks the source's active call; other numbers are inactive results; u = inconclusive; x = no result shown; + = active, no number.

SMILES | Runt-SMMHC FRET | CaV13 ICDI inh | Runt-CBFb FRET | RanGTP-Imp inh
CCN1C(=O)CSc2ccc(C(=O)NCc3ccco3)cc21 | 6.9 | -8.1 | 0.9 | 23.0*
CN(C)S(=O)(=O)c1ccc2[nH]cc(/C=C/c3nc4ccccc4c(=O)n3-c3ccccc3)c2c1 | -34.8 | -7.3 | -45.5 | 28.9*
Cc1cccc(Oc2nc3ccccn3c(=O)c2/C=C(\C#N)C(=O)NC2CCS(=O)(=O)C2)c1C (centres undefined) | x | -5.5 | x | 11.7
CCOC(=O)c1ccc(NC(=O)N2CCN(c3ccccc3OC)CC2)cc1 | -1.1 | -4.5 | 1.5 | 27.2*
CCC12CCCN3CCc4c(n(c5ccccc45)C(O)(C(=O)OC)C1)C32 (centres undefined) | -0.2 | x | 21.8 | 114.5*
CCOC(=O)C1=C[C@@H](C(C)(C)C)N(S(=O)(=O)c2ccc([N+](=O)[O-])cc2)[C@H]1c1cccc(Cl)c1 | x | -4.1 | x | x
CCn1c(COc2ccc3c(c2)CCCC3)nnc1SCC(=O)Nc1ccc(C(=O)OC)cc1 | 2.2 | -4.6 | 2.6 | 1.6
COc1cccc(OCC(=O)Nc2ccccc2-c2ccccc2)c1 | -5.2 | -4.3 | -1.6 | 0.2
COc1cc(OC)c(/C=C2\SC(=O)N(CC(=O)Nc3ccccc3F)C2=O)c(OC)c1 | x | -55.7 | x | 46.4*
COc1cccc(-n2cc(CNCc3cn(C)nc3-c3ccccc3F)cn2)c1 | -2.0 | 1.0 | -0.1 | 64.0*
CCOC(=O)C1CCN(C(=O)C(C)Oc2ccc(C(=O)c3ccccc3)cc2)CC1 (centres undefined) | x | -6.3 | x | x
CCN1C=CC2=C(C#N)C(N)C(C#N)(C#N)C(c3ccccc3C(F)(F)F)C2C1 (centres undefined) | 82.8* | x | 75.7* | 57.7*
COCCNC(=O)C1(C)CCN(C(=O)COc2ccc(Cl)cc2Cl)C1 (centres undefined) | x | -4.0 | x | x
CCNC(=O)c1c(O)c2ccccc2[nH]c1=O | -2.1 | 4.5 | 0.7 | 96.0*
CCCc1cc(C(=O)Cc2ccc(F)cc2)c(O)cc1O | -3.4 | -5.2 | -1.5 | -2.2
Cc1cccn2c(=O)c3cc(C(=O)NCC4CCCO4)c(=N)n(CC4CCCO4)c3nc12 (centres undefined) | x | 58.3* | x | 187.7*
CCOC(=O)c1sc2c(c1C)C(c1cccs1)C1=C(CCCC1=O)N2 (centres undefined) | 111.4* | -2.3 | 99.3* | u
CCc1ccc[n+](-c2nc3ccccc3nc2C(=C=[N-])C#N)c1 | 5.4 | -13.6 | -16.9 | 30.6*
COC(=O)C1=CN(CC2CCCO2)C=C(C(=O)OC)C1c1cc(OC)c(OC)c(OC)c1 (centres undefined) | 92.7* | -4.5 | 36.6 | 3.3
COc1ccc(C2C3=C(CC(C)(C)CC3=O)Nc3c2c(=O)[nH]c(=O)n3Cc2ccccc2)cc1OC (centres undefined) | 78.7* | -1.0 | 55.6* | 87.7*
N=c1c(C(=O)NC2CCCCC2)cc2c(=O)n3ccccc3nc2n1Cc1ccco1 | x | -0.3 | x | 64.6*
O=Cc1ccc(N2N=C(c3ccccc3)CC2c2ccccc2)cc1 (centres undefined) | x | -53.3 | x | 7.6
COCC1COS(=O)(=O)NC1(C)C (centres undefined) | x | -9.3 | x | 2.7
CCOc1cc(CNc2ccc(CNc3ncn[nH]3)cc2)ccc1OCc1ccccc1 | 1.4 | -17.2 | 0.1 | 1.5
CN1/C(=C\C(=O)Nc2ccc(F)cc2)C(C)(C)c2ccccc21 | -5.5 | -6.4 | -1.6 | -0.1
SMILES | Runt-SMMHC FRET | CaV13 ICDI inh | Runt-CBFb FRET | RanGTP-Imp inh
CCCCn1c(=O)nc2n(-c3ccc(Cl)cc3)c3ccccc3cc-2c1=O | 82.3* | -3.9 | 103.1* | 59.1*
CN1CCCc2cc3c(C(F)(F)F)cc(=O)oc3nc21 | 41.9 | -8.4 | 11.6 | 132.3*
CC(C)Sc1nc(N)c2c3c(sc2n1)CN(C)CC3 | 29.4 | x | 12.8 | 20.5*
Cc1ccc(S(=O)(=O)n2c(=O)oc3ccccc32)cc1 | 0.4 | -10.2 | -0.3 | -1.8
Cc1cccc(C(=O)N(Cc2ccco2)c2c(N)n(Cc3ccccc3)c(=O)[nH]c2=O)c1 | x | -7.0 | x | x
COc1cccc(CNC(=O)c2cccc(Br)c2)c1 | -4.4 | -4.4 | -1.1 | 30.4*
Nc1nc(-c2ccccc2)cs1 | 3.9 | x | -1.6 | 6.2
COc1cccc(CNC(=O)c2cccc(S(=O)(=O)N3CCN(C)CC3)c2)c1 | x | -12.0 | x | 5.0
N#Cc1cc(Oc2cccc3cccnc23)c(-n2nnc3ccccc32)cc1C#N | -62.1 | -14.4 | -21.1 | 21.3*
COCCCNC(=S)NNC(=O)c1ccc2c(c1)OCO2 | 0.6 | -4.2 | 0.2 | 5.3
C=CCCC(=O)N1C[C@H]2CON(C)[C@H]2C[C@H]1c1ccc(N2CCCCC2)cc1 | x | -6.4 | x | x
CSc1nc(NCC(C)C)c2c3c(sc2n1)CN(C)CC3 | 60.4 | -8.6 | 4.9 | 16.9*
CC(=O)N(c1ccc(Cl)cc1)c1cn(C(C)=O)c2ccccc12 | 3.6 | 2.7 | -0.2 | u
CC1=NN(C(=O)COc2ccccc2)C(O)(c2ccccc2)C1 (centres undefined) | -1.9 | -4.8 | -0.4 | 0.4
Cc1[nH]c2ccccc2c1/C=C/C(=O)c1ccccc1 | -36.4 | -12.9 | -30.8 | 40.7*
CCn1c(C)c(C(C)=O)c(N2CCN(c3ccccc3)CC2)nc1=S | 10.6 | x | -61.6 | 19.5*
CCCn1nc(NC(=O)c2cccs2)c2cc3ccccc3nc21 | 50.2* | -5.4 | x | 60.8*
COc1cc2c3nnc(-c4ccccc4)c-3cn(Cc3ccc(F)cc3)c2cc1OC | 40.5 | 12.1 | 12.7 | 34.8*
COc1cccc2cc(-c3ccnc(=S)[nH]3)oc12 | 10.0 | x | 17.9 | -3.0
CCOc1ccc(C2=C/C(=C/c3cccnc3)C(=O)O2)cc1 | 77.6 | -8.5 | 11.7 | 28.9*
N#Cc1c(N)n(-c2ccc(N)cc2)c2nc3ccccc3nc12 | 0.1 | -19.0 | 1.1 | -0.5
CCN1CCc2c(C#N)c(N3CCOCC3)nc(NCc3ccccc3)c2C1 | 58.1* | x | 40.4 | 27.8*
CCOC(=O)COc1ccc2c(C#N)c3ccccn3c2c1 | 92.2* | -141.9 | 19.7 | 4.9
CCOC(=O)N1CCN(C(=O)c2cc3c(=O)n4cccc(C)c4nc3s2)CC1 | x | -2.9 | x | -1.4
O=C(O)CC1NC(=O)N(c2ccccc2)C1=O (centres undefined) | -5.7 | x | -2.6 | 45.4*
Cc1cccc(NC(=O)CN2C(=O)N/C(=C\c3ccc(-c4cccc(C(=O)O)c4)o3)C2=O)c1 | 80.2* | -1.2 | 85.3* | 25.6*
N#CC1(C#N)CC(C=O)=C(N)C1(C#N)CC(=O)c1ccc(F)cc1 (centres undefined) | 51.0* | -3.0 | 21.3 | 32.9*
CCCCN(CCCC)c1nc2ccccc2nc1C(C#N)C(=O)NCCCOC (centres undefined) | 25.7 | x | 3.0 | 31.6*
CN1CCCCC(NC(=O)CCCl)C1=O (centres undefined) | x | -2.2 | x | x

High-throughput results as filed in PubChem.
